From ChEMBL document CHEMBL4359893, “Synthesis, structure-activity relationship and trypanocidal activity of pyrazole-imidazoline and new pyrazole-tetrahydropyrimidine hybrids as promising chemotherapeutic agents for Chagas disease” (Eur J Med Chem, 2019)

Assays:
Cruzipain [1] = target: T1, Cruzipain (Trypanosoma cruzi, UniProt P25779); assay: Inhibition of Trypanosoma cruzi cruzipain assessed as reduction in enzymatic activity using Z-FR-AMC fluorogenic peptide substrate incubated for 45 mins by spectrophotometry analysis
T1 sequence (P25779 whole entry): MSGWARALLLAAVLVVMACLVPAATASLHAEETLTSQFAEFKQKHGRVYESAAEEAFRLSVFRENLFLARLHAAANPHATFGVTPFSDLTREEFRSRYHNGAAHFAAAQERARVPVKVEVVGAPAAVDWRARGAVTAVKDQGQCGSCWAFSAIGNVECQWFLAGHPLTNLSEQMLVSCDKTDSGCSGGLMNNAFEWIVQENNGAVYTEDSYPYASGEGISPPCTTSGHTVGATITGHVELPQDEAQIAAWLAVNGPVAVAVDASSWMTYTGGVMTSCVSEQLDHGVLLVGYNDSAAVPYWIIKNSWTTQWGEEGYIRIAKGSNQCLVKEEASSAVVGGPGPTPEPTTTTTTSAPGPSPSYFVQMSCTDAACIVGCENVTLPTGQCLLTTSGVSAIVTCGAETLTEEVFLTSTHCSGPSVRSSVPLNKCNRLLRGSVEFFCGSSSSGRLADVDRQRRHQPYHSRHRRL
Procedure, shortened: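 Soluble trypomastigote protein extract (lysis in Tris pH 8.0/NaCl/glycerol/Triton X-100, 25,000 g supernatant) used as enzyme source. Incubated with 30 µM Z-FR-AMC in 10 mM sodium acetate pH 5.0 with 1 mM DTT, co-incubated with inhibitor concentrations, 45 min at 37 °C. AMC release read by fluorescence. Substrate self-degradation and DMSO ≤1% controls.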

[2] = Selectivity index, ratio of CC50 for African green monkey Vero cells to IC50 for luciferase expressing Trypanosoma cruzi Dm28c trypomastigotes isolated from infected Vero cells; type: toxicity; conditions: read-out: Ratio CC50/IC50
[3] = target: Cruzipain (Trypanosoma cruzi) (UniProt P25779); assay: Potency index, ratio of compound IC50 to E-64 IC50 for inhibition of Trypanosoma cruzi cruzipain
Chain of Cruzipain (Trypanosoma cruzi) (P25779 123-467 limits assumed): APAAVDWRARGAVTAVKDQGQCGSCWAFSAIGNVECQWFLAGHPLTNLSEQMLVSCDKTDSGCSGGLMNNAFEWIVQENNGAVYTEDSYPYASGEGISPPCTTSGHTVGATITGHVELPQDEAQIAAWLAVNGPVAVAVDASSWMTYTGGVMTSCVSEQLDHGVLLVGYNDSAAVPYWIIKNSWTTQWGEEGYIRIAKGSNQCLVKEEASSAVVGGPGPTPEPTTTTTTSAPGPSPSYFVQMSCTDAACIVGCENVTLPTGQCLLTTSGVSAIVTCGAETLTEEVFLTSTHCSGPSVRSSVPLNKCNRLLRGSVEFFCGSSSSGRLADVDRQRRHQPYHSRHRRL

[4] = Cytotoxicity against mouse cardiomyocytes infected with intracellular amastigote stage of Trypanosoma cruzi Y strain assessed as reduction in cardiomyocyte viability after 72 hrs by Celltiter-Glo assay; type: cell-based, Cardiac Muscle Cell
Procedure, shortened: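 Primary heart muscle cells from 18-day mouse fetuses, dissociated with trypsin/collagenase II, grown in DMEM with 7% FBS, 2% chicken embryo extract, 1 mM L-glutamine, antibiotics, 37 °C, 5% CO₂. Plated at 5 × 10⁴ cells/well and treated 72 h. Viability read by ATP luminescence. CC50 from linear regression; DMSO ≤1% control; at least three independent assays in duplicate.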

Trypanosoma cruzi [5] = assay: Trypanocidal activity against Trypanosoma cruzi Y strain bloodstream trypomastigotes isolated from infected Swiss webster mouse cardiac cells assessed as reduction in parasite viability after 24 hrs by Celltiter-Glo assay; type: functional, organism-based
Procedure, shortened: (§1)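 Trypomastigotes at 1 × 10⁶ parasites/well treated 24 h at 37 °C with 0.41–100 µM compound. Y strain viability read by ATP luminescence (CellTiter-Glo); Dm28c-Luc viability read by luciferase activity. IC50/IC90 by linear regression. Benznidazole positive and DMSO ≤1% negative controls.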

[6] = Selectivity index, ratio of CC50 for mouse cardiomyocyte infected with intracellular amastigote stage of Trypanosoma cruzi Y strain to IC50 for amastigote stage of Trypanosoma cruzi Y strain; type: toxicity, cell-based; conditions: read-out: Ratio CC50/IC50
Trypanosoma cruzi [7] = assay: Trypanocidal activity against luciferase expressing Trypanosoma cruzi Dm28c trypomastigotes isolated from infected Vero cells assessed as reduction in parasite viability after 24 hrs by luciferase-luminescence assay; type: functional, organism-based; procedure, shortened: as §1
Trypanosoma cruzi [8] = assay: Potency index, ratio of compound IC90 to benznidazole IC90 for Trypanocidal activity against intracellular amastigote stage of luciferase expressing Trypanosoma cruzi Dm28c infected in Vero cells; type: functional
[9] = Cytotoxicity against African green monkey Vero cells assessed as reduction in cell viability by measuring ATP level after 72 hrs by Celltiter-Glo assay; type: cell-based; conditions: chlorocebus sabaeus
Procedure, shortened: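 Vero cells seeded at 1.5 × 10⁴ cells/well, exposed 24 h later to 1.95–500 µM compound for 72 h at 37 °C. Viability read as ATP luminescence (CellTiter-Glo). DMSO ≤1% as control. CC50 from linear regression; at least three independent assays in duplicate.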

Trypanosoma cruzi [10] = assay: Trypanocidal activity against intracellular amastigote stage of luciferase expressing Trypanosoma cruzi Dm28c infected in Vero cells assessed as reduction in parasite viability after 72 hrs in presence of luciferin by luciferase luminescence analysis
[11] = Selectivity index, ratio of CC50 for African green monkey Vero cells to IC50 for Trypanosoma cruzi Y strain bloodstream trypomastigotes isolated from infected Swiss webster mouse cardiac cells; type: toxicity; conditions: read-out: Ratio CC50/IC50
[12] = Selectivity index, ratio of CC50 for African green monkey Vero cells to IC50 for intracellular amastigote stage of luciferase expressing Trypanosoma cruzi Dm28c infected in Vero cells; type: toxicity, cell-based; conditions: read-out: Ratio CC50/IC50
Trypanosoma cruzi [13] = assay: Trypanocidal activity against intracellular amastigote stage of Trypanosoma cruzi Y strain infected in Swiss webster cardiac cells assessed as reduction in parasite viability
Cruzipain [14] = target: T1, Cruzipain; assay: Irreversible inhibition of Trypanosoma cruzi cruzipain

SMILES	IC50 (Cruzipain [1])	selectivity ratio [2]	Ratio IC50 [3]	CC50 at 72 h [4]	IC50 (Trypanosoma cruzi [5])	IC90 (Trypanosoma cruzi [5])	selectivity ratio [6]	IC50 (Trypanosoma cruzi [7])	IC90 (Trypanosoma cruzi [7])	Ratio (Trypanosoma cruzi [8])	CC50 at 72 h [9]	IC50 (Trypanosoma cruzi [10])	IC90 (Trypanosoma cruzi [10])	selectivity ratio [11]	selectivity ratio [12]	IC50 (Trypanosoma cruzi [13])	IC50 (Cruzipain [14])
Nc1c(C2=NCCN2)cnn1-c1ccc(Cl)c(Cl)c1	180 µM	23.3	60	412 µM	28.3 µM	> 100 µM	32.4	10.5 µM	29 µM	4.4	244 µM	13.6 µM	30.5 µM	8.6	17.9	12.7 µM	–
Nc1c(C2=NCCCN2)cnn1-c1ccc(Cl)cc1	–	–	–	–	> 100 µM	> 100 µM	–	> 100 µM	> 100 µM	–	> 500 µM	> 100 µM	> 100 µM	–	–	–	–
COc1ccc(-n2ncc(C3=NCCCN3)c2N)cc1	–	–	–	–	> 100 µM	> 100 µM	–	> 100 µM	> 100 µM	–	> 500 µM	> 100 µM	> 100 µM	–	–	–	–
Nc1c(C2=NCCCN2)cnn1-c1ccccc1	–	–	–	–	> 100 µM	> 100 µM	–	> 100 µM	> 100 µM	–	> 500 µM	> 100 µM	> 100 µM	–	–	–	–
Nc1c(C2=NCCCN2)cnn1-c1ccc(F)cc1	–	–	–	–	> 100 µM	> 100 µM	–	> 100 µM	> 100 µM	–	> 500 µM	> 100 µM	> 100 µM	–	–	–	–
Nc1c(C2=NCCN2)cnn1-c1cccc(Br)c1	–	–	–	–	27.7 µM	> 100 µM	–	> 100 µM	> 100 µM	–	352 µM	67.4 µM	> 100 µM	12.7	5.2	–	–
Nc1c(C2=NCCN2)cnn1-c1ccc(Cl)cc1	–	> 6.3	–	–	84.2 µM	> 100 µM	–	78.9 µM	> 100 µM	–	> 500 µM	> 100 µM	> 100 µM	> 5.9	–	–	–
Nc1c(C2=NCCN2)cnn1-c1cc(Cl)cc(Cl)c1	24 µM	27.1	8	379 µM	30.9 µM	> 100 µM	30.3	9.5 µM	28.9 µM	4.4	257 µM	16.5 µM	29.9 µM	8.3	15.6	12.5 µM	–
CC(C)C[C@H](NC(=O)[C@@H]1O[C@H]1C(=O)O)C(=O)NCCCCN=C(N)N	–	–	–	–	–	–	–	–	–	–	–	–	–	–	–	–	3 µM
Nc1c(C2=NCCCN2)cnn1-c1ccc(Br)cc1	–	–	–	–	> 100 µM	> 100 µM	–	> 100 µM	> 100 µM	–	> 500 µM	> 100 µM	> 100 µM	–	–	–	–
Nc1c(C2=NCCCN2)cnn1-c1cccc(Cl)c1	–	–	–	–	> 100 µM	> 100 µM	–	> 100 µM	> 100 µM	–	> 500 µM	> 100 µM	> 100 µM	–	–	–	–
COc1ccc(-n2ncc(C3=NCCN3)c2N)cc1	–	–	–	–	> 100 µM	> 100 µM	–	> 100 µM	> 100 µM	–	> 500 µM	63.4 µM	> 100 µM	–	> 7.9	–	–
Nc1c(C2=NCCN2)cnn1-c1ccc(F)cc1	–	–	–	–	> 100 µM	> 100 µM	–	> 100 µM	> 100 µM	–	> 500 µM	> 100 µM	> 100 µM	–	–	–	–
Nc1c(C2=NCCCN2)cnn1-c1cccc(Br)c1	–	–	–	–	> 100 µM	> 100 µM	–	> 100 µM	> 100 µM	–	> 500 µM	> 100 µM	> 100 µM	–	–	–	–
Nc1c(C2=NCCN2)cnn1-c1ccccc1	–	–	–	–	> 100 µM	> 100 µM	–	> 100 µM	> 100 µM	–	> 500 µM	84.2 µM	> 100 µM	–	> 5.9	–	–
Nc1c(C2=NCCCN2)cnn1-c1cc(Cl)cc(Cl)c1	–	–	–	–	> 100 µM	> 100 µM	–	> 100 µM	> 100 µM	–	> 500 µM	> 100 µM	> 100 µM	–	–	–	–
Nc1c(C2=NCCN2)cnn1-c1ccc(Br)cc1	–	–	–	–	52.3 µM	> 100 µM	–	> 100 µM	> 100 µM	–	> 500 µM	84.2 µM	> 100 µM	> 9.5	> 5.9	–	–
Nc1c(C2=NCCN2)cnn1-c1cccc(Cl)c1	–	9.4	–	–	31.3 µM	> 100 µM	–	53.3 µM	81.1 µM	–	> 500 µM	20.6 µM	55 µM	> 15.9	> 24.3	–	–
O=C(Cn1ccnc1[N+](=O)[O-])NCc1ccccc1 [BENZNIDAZOLE]	–	> 26.3	–	> 500 µM	23.3 µM	> 100 µM	> 555	19.1 µM	94.1 µM	–	> 500 µM	1.9 µM	6.9 µM	> 21.4	> 263	0.9 µM	–
Nc1c(C2=NCCCN2)cnn1-c1ccc(Cl)c(Cl)c1	–	–	–	–	> 100 µM	> 100 µM	–	> 100 µM	> 100 µM	–	> 500 µM	> 100 µM	> 100 µM	–	–	–	–
